Kir21 inh – inhibitors of mouse Kir2.1 inward-rectifier potassium channel. P35561. HEK293-Kir2.1, FluxOR thallium flux fluorescence; active compounds read low. B-score at 10 µM. 310,000 compounds, 0.85% hits;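 active = fluorescence ratio B-score at or below minus 3 SD of library scores, with starting-brightness B-score within 2 SD, cut at about -4.2 in these data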;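 also: channel flux triggered by added potassium and thallium sulfate stimulus; B-score of peak minus minimum fluorescence over baseline after thallium stimulus; more negative B-score means stronger Kir2.1 block with less thallium influx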
hERG protect – compounds protecting human hERG from proarrhythmic drug block. activation (rescue from dofetilide block), less the hit threshold, % at 10 µM. 310,000 compounds, 0.51% hits. Q12809. CHO-hERG, FluxOR thallium flux, dofetilide IC70 present;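 active = activation above the mean of controls blocked by dofetilide plus 5 SD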;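 also: thallium influx through hERG after potassium depolarization seen as dye fluorescence rise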
KCNQ1 inh – blocks the human KCNQ1 potassium channel; B-score at 10 µM; P51787; CHO-K1 KCNQ1, FluxOR thallium flux fluorescence; active compounds read high; AID 2642; 310,000 compounds, 1.3% hits;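 active = compounds whose thallium flux B-score, printed positive for inhibition, exceeds three library SD while starting fluorescence stays within three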;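 also: channel opened by potassium depolarization with thallium stimulus after 20 min compound exposure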
Target sequence (P51787 whole entry, looked up): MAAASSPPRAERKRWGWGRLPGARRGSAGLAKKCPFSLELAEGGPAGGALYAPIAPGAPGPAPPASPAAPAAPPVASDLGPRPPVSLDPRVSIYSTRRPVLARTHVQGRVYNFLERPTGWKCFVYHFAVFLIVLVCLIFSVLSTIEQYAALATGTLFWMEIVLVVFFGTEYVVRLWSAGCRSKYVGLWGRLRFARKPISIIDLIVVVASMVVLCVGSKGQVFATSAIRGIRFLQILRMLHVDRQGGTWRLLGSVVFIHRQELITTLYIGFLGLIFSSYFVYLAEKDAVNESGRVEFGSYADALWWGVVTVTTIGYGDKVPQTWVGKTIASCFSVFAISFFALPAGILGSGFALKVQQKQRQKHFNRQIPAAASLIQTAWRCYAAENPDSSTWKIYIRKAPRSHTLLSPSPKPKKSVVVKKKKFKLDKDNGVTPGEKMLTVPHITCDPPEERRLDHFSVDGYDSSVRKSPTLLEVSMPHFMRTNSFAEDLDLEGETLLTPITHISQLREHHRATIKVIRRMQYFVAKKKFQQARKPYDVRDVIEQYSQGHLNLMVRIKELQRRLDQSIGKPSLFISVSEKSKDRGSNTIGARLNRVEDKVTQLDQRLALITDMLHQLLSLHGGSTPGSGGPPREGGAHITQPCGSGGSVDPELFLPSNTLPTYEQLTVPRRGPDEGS
KCNQ1 act – potentiates or activates the human KCNQ1 potassium channel. P51787. CHO-K1 KCNQ1, thallium flux FluxOR fluorescence; active compounds read high. B-score at 10 µM. AID 2648. 310,000 compounds, 0.35% hits;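 active = fluorescence ratio B-score, a plate-corrected score, at least three library SD, with initial intensity B-score within 5 SD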
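Medium – assay buffer, equal DMSO in all wells · Material – CHO-K1 cell line with stable KCNQ1 potassium channel expression · Signal – kinetic FluxOR thallium fluorescence, 10-s 1-Hz baseline, 110-s post-stimulus read · Compound – single concentration per compound, DMSO matched to controls · Schedule – 37 °C overnight plating, 90-min dark dye load, 20-min compound pretreatment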
KCNK9 inh – inhibitors of human KCNK9 two-pore domain potassium channel | Q9NPC2 | HEK293 KCNK9, FluxOR thallium flux fluorescence; active compounds read low | B-score at 10 µM | 310,000 compounds, 1.2% hits | AID 488922;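 active = ratio B-score over 3 SD below the library mean, with starting fluorescence within 5 SD of its mean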;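 also: negative B-score means less thallium flux so channel inhibition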
KCNK3 inh – human KCNK3 channel inhibition, primary screen. O14649. CHO-KCNK3 thallium flux, FluxOR fluorescence; active compounds read low. B-score at 10 µM. 340,000 compounds, 0.84% hits. AID 602410;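 active = B-score under library mean minus 4 SD, starting fluorescence ratio at most library mean plus 5 SD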;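 also: more negative B-score means stronger inhibition of thallium flux through KCNK3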
KCNK9 inh conf – human KCNK9 inhibitor confirmation; shares compounds with KCNK9 inh; HEK293 KCNK9 cells, FluxOR thallium flux fluorescence; inhibition, % at 10 µM; 4,900 compounds, 43% hits; AID 492992;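 active = thallium signal inhibited by more than 5 SD of the compound-free buffer control wells, on both duplicate plates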
Kir2-1 spec – mouse Kir2.1 off-target activity of KCNK9 modulators; Kir2.1 cells, FluxOR thallium flux fluorescence; inhibition, % at 10 µM; 4,900 compounds, 4% hits; shares compounds with KCNK9 inh;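 active = thallium signal drop more than 5 SD beyond the mean of the no-compound control wells, seen in both duplicate plates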;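 also: signal is fluorescence rise after thallium addition divided by baseline fluorescence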
HEK293 Tl ctr – non-induced cell nonspecific activity of KCNK9 modulators. 4,900 compounds, 40% hits. shares compounds with KCNK9 inh. inhibition, % at 10 µM. non-induced KCNK9-HEK293, FluxOR thallium flux. AID 492997;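 active = thallium signal drop beyond 5 SD of the untreated control mean, on both duplicate plates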
Hits are given with their value; n = inactive; x = not tested or not shown. The list is not random: actives were taken first. Their share in the collection is about 3.7%.

SMILES	Kir21 inh	hERG protect	KCNQ1 inh	KCNQ1 act	KCNK9 inh	KCNK3 inh	KCNK9 inh conf	Kir2-1 spec	HEK293 Tl ctr
OC(COC(c1ccccc1)c1ccccc1)CN1CCc2ccccc2C1 (centres undefined)	n	n	n	n	n	n	x	x	x
Cc1ccc(C)c(OCC(=O)Nc2ccc(C(=O)O)cc2NC(=O)COc2cc(C)ccc2C)c1	n	n	n	n	n	n	n	n	n
CCOC(=O)N1CCC(NCc2c(C(=O)N(C)Cc3ccccc3)nc3ccccn23)CC1	n	n	n	n	n	n	x	x	x
O=C(CSCc1ccc([N+](=O)[O-])cc1)NC1CC1	n	n	n	n	n	n	x	x	x
O=C(Nc1cc(Sc2nc3ccccc3s2)cc([N+](=O)[O-])c1)c1ccccc1F	n	n	n	n	-9	n	32%	n	30%
COc1ccc(NC(=O)c2cc3sccc3n2Cc2ccc(F)cc2)cc1OC	n	n	n	n	-12	n	57%	n	30%
COc1ccc(C(=O)NCc2nnc(SCC(=O)Nc3ccccc3OC)n2C)cc1	n	n	n	n	n	n	n	n	n
O=C(CSc1nc(Nc2ccccc2)nc(N2CCOCC2)n1)Nc1ccc([N+](=O)[O-])cc1	n	n	n	n	n	n	x	x	x
COc1ccc(CN(Cc2cccn2C)S(=O)(=O)c2cccc(C(F)(F)F)c2)cc1	n	n	6	n	-8.8	n	46%	n	34%
O=C(CSc1nc2ccccc2c(=O)n1-c1ccccc1)c1cccc([N+](=O)[O-])c1	n	n	n	n	n	n	x	x	x
Cc1cnc(C(=O)N2CCc3c([nH]c4ccccc34)C2c2ccc(F)cc2)cn1 (centres undefined)	n	n	n	n	n	n	x	x	x
CCCCNC(=O)[C@H]1C[C@H]1[C@@H](O)[C@H](CO)NC(=O)[C@H](Cc1ccccc1)NC(=O)OC(C)(C)C	n	n	n	n	n	n	n	n	n
COC(=O)CC1C(=O)NCCN1C(=O)c1ccc(Cl)cc1 (centres undefined)	n	n	n	n	n	n	x	x	x
COc1cccc(CNC(=O)c2ccc(C)c(NC3=NC4CS(=O)(=O)CC4S3)c2)c1 (centres undefined)	n	n	n	n	n	n	x	x	x
CN(c1ccccc1)S(=O)(=O)c1ccc(C(=O)N2CCc3ccccc3C2)cc1	n	n	n	n	n	n	x	x	x
COc1ccccc1N1CCN(CC(=O)Nc2cc(C)nn2-c2nc(C)cc(C)n2)CC1	x	x	x	x	x	n	x	x	x
COc1ccc(S(=O)(=O)N2CCC(Cc3ccccc3)CC2)cc1NC(C)=O	n	n	n	n	n	n	x	x	x
O=C(CCC(=O)N1CCN(c2ccccn2)CC1)c1ccc(Cl)s1	x	x	x	x	x	n	x	x	x
Oc1ccc2ccccc2c1CN1CCN(C/C=C/c2ccccc2)CC1	n	n	n	n	n	n	n	n	n
O=C(O)c1cccc(NS(=O)(=O)c2ccc(C3CCCCC3)cc2)c1	n	n	n	n	n	n	x	x	x
O=C(Nc1cn(-c2ccccc2)nc1-c1ccc(Cl)cc1)c1ccccc1	n	n	n	n	-9.2	n	50%	n	42%
COc1ccc(CNc2nc3ccccc3n2Cc2ccc(C)cc2)cc1OC	n	n	n	n	-8.5	n	28%	n	n
COc1cc(NC(=O)c2ccc(C)cc2C)ccc1NC(=O)c1cccs1	n	n	n	n	n	n	x	x	x
Cn1cc(/C=N/n2cnc3scc(-c4ccc(Cl)cc4)c3c2=O)c2ccccc21	n	n	n	n	n	n	n	n	n
CN(CC(=O)O)Cc1nc2ccccc2[nH]1	n	n	n	n	n	n	x	x	x
SMILES	Kir21 inh	hERG protect	KCNQ1 inh	KCNQ1 act	KCNK9 inh	KCNK3 inh	KCNK9 inh conf	Kir2-1 spec	HEK293 Tl ctr
CCc1cc(=O)oc2c(C)c(OC(C)C(=O)NCCCn3ccnc3)ccc12 (centres undefined)	n	n	n	n	n	n	x	x	x
CSc1ncccc1C(=O)N1CCCC(C(=O)c2ccc3ccccc3c2)C1 (centres undefined)	n	n	n	n	n	n	n	n	n
Cc1ccc(SCCC(=O)OCC(=O)NCC2CCCCC2)cc1	n	n	n	n	n	n	x	x	x
Cc1cc(C)cc(C(=O)Nc2ccc(NC(=O)c3cccs3)cc2)c1	n	n	n	n	n	n	x	x	x
Cc1cc(S(=O)(=O)N2CCCC(N(C)CCc3ccccn3)C2)c(C)cc1Cl (centres undefined)	n	n	n	n	n	n	n	n	n
O=S(=O)(c1ccccc1)c1cnc(-c2ccccc2)nc1N1CCCC1	n	n	n	n	n	n	x	x	x
Cc1c(N=NC2=C(O)CC(C)(C)CC2=O)cc2c(c1[N+](=O)[O-])C(C)(C)CC2(C)C	n	n	6	n	n	n	n	n	n
Cc1ccc(C(=O)Nc2cc3c(oc2=O)CCCC3=O)cc1	n	n	n	n	n	n	x	x	x
CCOC(=O)c1c(NC(=O)c2ccccc2C(=O)O)sc2c1CCC2	n	n	n	n	n	n	x	x	x
COc1ccc(OC)c(Nc2nc(-c3sc(NC(=O)C(C)(C)C)nc3C)cs2)c1	n	n	n	n	-13.1	n	46.0%	n	n
O=C(Nc1cccc([N+](=O)[O-])c1)NN1CCCCCC1	x	x	x	x	x	n	x	x	x
Cc1onc(-c2ccccc2)c1CNS(=O)(=O)c1ccc(F)cc1F	n	n	n	n	n	n	x	x	x
CCn1c(=O)c(C(=O)NCCc2ccc(Cl)cc2)c(O)c2ccccc21	n	n	n	n	n	n	x	x	x
CCOC(=O)C1CCN(c2c([N+](=O)[O-])c(C(Cl)Cl)nn2-c2ccccc2)CC1	n	n	n	n	n	n	n	n	n
Cc1ccc(C#N)c(SCc2cccc(Br)c2)n1	n	n	n	n	-11.5	n	42.0%	n	48.5%
Cc1ccc(SCC(=O)N(Cc2nc(-c3ccccc3)no2)C(C)C)cc1	n	n	n	n	n	n	n	n	28%
COc1ccc(OC)c(Nc2nc(-c3sc(C)nc3C)cs2)c1	n	n	n	n	n	n	x	x	x
CC1(C)CC(CCNC(=O)CCl)(c2ccccc2)CCO1 (centres undefined)	n	n	n	n	n	n	x	x	x
O=[N+]([O-])c1ccc(COc2cccc(CNc3ccc(F)cc3)c2)cc1	n	n	6	n	-8.34	n	41.0%	n	n
CC(C)N(Cc1nc(-c2ccc(Cl)cc2)no1)C(=O)C12CC3CC(CC(C3)C1)C2	n	n	n	n	n	n	n	n	n
Cc1cc(C(=O)CCC(=O)N2CCN(c3ccccc3F)CC2)c(C)s1	n	n	n	n	n	n	n	n	n

Assay outcomes: PubChem BioAssay, Johns Hopkins Ion Channel Center
